According to ChEMBL document CHEMBL3351434, “Synthesis of novel chromeno-annulated cis-fused pyrano[3,4-c]benzopyran and naphtho pyran derivatives via domino aldol-type/hetero Diels-Alder reaction and their cytotoxicity evaluation” (Bioorg Med Chem Lett, 2014):
pIC50: −log10 of the molar value.

Columns and labels:
[1] = Cytotoxicity against HEK cells by MTT assay; type: cell-based; settings: human, hek293
How it was run: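 Cells were HEK293, a line derived from normal human embryonic kidney, used as the non-cancer counter-screen. Viability was read by MTT following a previously reported protocol.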

A549 = assay: Cytotoxicity against human A549 cells by MTT assay; type: functional, cell-based
MCF7 = assay: Cytotoxicity against human MCF7 cells by MTT assay; type: functional, cell-based
HeLa = assay: Cytotoxicity against human HeLa cells by MTT assay; type: functional, cell-based
MDA-MB-231 = assay: Cytotoxicity against human MDA-MB-231 cells by MTT assay; type: functional, cell-based

| Compound | Activity [1] | pIC50 (A549) | pIC50 (MCF7) | pIC50 (HeLa) | pIC50 (MDA-MB-231) |
| --- | --- | --- | --- | --- | --- |
| CCC(=O)c1ccc2c(c1O)[C@@H]1c3c(ccc4c(=O)c(-c5ccccc5)c(C)oc34)OC[C@@H]1C(C)(C)O2 | Non-toxic | 4.72 | 4.69 | 4.74 | 5.21 |
| CCC(=O)c1ccc2c(c1O)[C@@H]1c3c(ccc4c(=O)c(C)c(C)oc34)OC[C@@H]1C(C)(C)O2 |  | < 4.00 | < 4.00 | < 4.00 | < 4.00 |
| CC(=O)c1ccc2c(c1O)[C@@H]1c3c(ccc4c(=O)c(C)c(C)oc34)OC[C@@H]1C(C)(C)O2 |  | < 4.00 | < 4.00 | < 4.00 | < 4.00 |
| Cc1oc2c3c(ccc2c(=O)c1C)OC[C@H]1[C@@H]3c2c(ccc(C(=O)Cc3ccccc3)c2O)OC1(C)C |  | < 4.00 | < 4.00 | < 4.00 | < 4.00 |
| Cc1oc2c3c(ccc2c(=O)c1C)OC[C@H]1[C@@H]3c2c(ccc(C(=O)c3ccccc3)c2O)OC1(C)C |  | < 4.00 | < 4.00 | < 4.00 | < 4.00 |
| CCC(=O)c1ccc2c(c1O)[C@H]1c3c(ccc4c(=O)c(C)coc34)OC[C@H]1C(C)(C)O2 |  | < 4.00 | < 4.00 | < 4.00 | < 4.00 |
| CC(=O)c1ccc2c(c1O)[C@H]1c3c(ccc4c(=O)c(C)coc34)OC[C@H]1C(C)(C)O2 |  | < 4.00 | < 4.00 | < 4.00 | < 4.00 |
| Cc1coc2c3c(ccc2c1=O)OC[C@H]1[C@@H]3c2c(ccc(C(=O)Cc3ccccc3)c2O)OC1(C)C |  | < 4.00 | < 4.00 | < 4.00 | < 4.00 |
| Cc1coc2c3c(ccc2c1=O)OC[C@H]1[C@@H]3c2c(ccc(C(=O)c3ccccc3)c2O)OC1(C)C | Non-toxic | 4.77 | 5.20 | 5.82 | 5.25 |
| CC(=O)c1ccc2c(c1O)[C@@H]1c3c(ccc4c(=O)c(-c5ccccc5)c(C)oc34)OC[C@@H]1C(C)(C)O2 | Non-toxic | 5.60 | 4.95 | 5.32 | 4.33 |
| Cc1oc2c3c(ccc2c(=O)c1C)OC[C@H]1[C@@H]3c2ccc3ccccc3c2OC1(C)C |  | < 4.00 | < 4.00 | < 4.00 | < 4.00 |
| Cc1coc2c3c(ccc2c1=O)OC[C@H]1[C@@H]3c2ccc3ccccc3c2OC1(C)C |  | < 4.00 | < 4.00 | < 4.00 | < 4.00 |
| COc1cccc2c1C(=O)c1c(O)c3c(c(O)c1C2=O)C[C@@](O)(C(=O)CO)C[C@@H]3O[C@H]1C[C@H](N)[C@H](O)[C@H](C)O1 [DOXORUBICIN] |  |  | 5.98 |  | 6.30 |
